These results are taken from PubChem BioAssay.

The structures appear in SMILES notation. Active and inactive are the calls of the source.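 How the source made its calls, unless noted: active means fluorescence slope after compound addition differing from the mean of all screened samples at 99.7% confidence, in either direction; inactive means the rest.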

Test [1] in a line: inhibitors of TNFa-induced NFkB p65 translocation, primary screen, imaging, HUVEC, MLSMR starter and 10KST1 sets (AID 438;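 active means inhibition above 20% together with a positive visual image hit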;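 further: compound added about 3h40 before a 20 min TNFalpha stimulation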;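 on inhibition: signal is the nuclear over cytoplasmic p65 intensity ratio per well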). The note with it: HUVEC TNFa-induced p65 nuclear translocation; cell count: measured here: nuclei count (cytotoxicity indicator), at 2.08 µM; inhibition: at 2 µM, stronger effect = higher value, 0% TNFa-plus-vehicle, 100% no-TNFa wells.
Test [2] can be described thus: inhibitors of mutant huntingtin aggregation, primary screen, imaging, exon1htt(103Q)mCFP cells, high-content imaging (AID 483;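 active means visual image review flags a hit and inhibition of aggregation exceeds 20%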;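 further: compound exposure lasted 3 days before fixation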;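 on nuclei count: percent of the per-plate median nuclei count of sample wells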). As to conditions: exon1htt(103Q)mCFP cell line, aggregate imaging, at 2 µM; inhibition of aggregation: stronger effect = higher value; nuclei count: measured here: cell count, toxicity.
Test [3] is described as follows: inhibitors of E-selectin induction by TNFa, primary screen, imaging, HUVEC, immunofluorescence, MLSMR starter and 10KST1 sets (AID 487;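 active means visually confirmed hit in the image check and inhibition above 20%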;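 on inhibition: signal is fraction of cell area covered by stained E-selectin grains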;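 on nuclei count: 100% = median nuclei count of all wells on the same plate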). As to conditions: HUVEC TNFalpha-induced E-selectin immunofluorescence imaging, at 2 µM; inhibition: stronger effect = higher value; nuclei count: measured here: cell number, toxicity.
In test [4] the target is Voltage-gated potassium channel subunit beta-2 (Rattus norvegicus) (UniProt P62483). The test can be described thus: KvBeta enzyme negative modulators, primary screen, biochemical, NADPH fluorescence (AID 622;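 active means fluorescence slope higher than the sample average by over 3 SD, cut at about -0.22 in these data, passing the limit was not always enough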;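 further: slope of raw intensity against log time taken from 70 to 1610 s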). As to conditions: recombinant KvBeta, 4-cyanobenzaldehyde reduction, at 10 µM, stronger effect = higher value.
Test [5] has the same target. Put plainly: KvBeta positive modulators, primary screen, biochemical, NADPH fluorescence (AID 623;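 active means NADPH fluorescence slope more negative than the mean of all samples by about 3 SD, 99.7% confidence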;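 further: fluorescence intensity change per second fitted from 20 to 320 s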). The note with it: Recombinant KvBeta, NADPH fluorescence decrease slope, 10 min; at 10 µM; stronger effect = lower value.
The target of test [6] is Alpha-2C adrenergic receptor (Homo sapiens) (UniProt P18825). The test can be described thus: modulators of alpha2C/GIRK thallium flux, primary screen, cell-based, HEK293 alpha2C/GIRK1/2 (AID 624).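 Further: slope of fluorescence ratio to pre-addition baseline per second over 15 to 24 s.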 The note with it: thallium flux BTC fluorescence, at 10 µM, actives lie on both sides.
Test [7] is described as follows: inhibitors of larval lipid processing in zebrafish, primary screen, whole organism, PED6 fluorescence, gall bladder and intestine (AID 686;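 active means a full or partial loss of lipid-probe fluorescence in the fish gall bladder, intestine or both, judged by eye; inactive means no fluorescence loss, or compound toxic to the fish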;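 further: larvae 5 to 7 days old with five fish per well; signal comes from phospholipase A2 cleavage of quenched PED6 carried via bile; overnight exposure to compound and PED6 before scoring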). The note with it: Zebrafish larvae PED6 lipid processing, fluorescence scoring; screened at 20 µM (by protocol). In short, it runs like this: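 Test system – live zebrafish larvae aged 5-7 days, whole organism · Buffer or medium – E3 fish medium · Reagent – quenched phospholipase substrate PED6, 100 nM final, ingested by larvae · Doses – 20 µM single dose · Incubation – overnight compound and PED6 incubation · Technique – visual fluorescence microscopy scoring of gall bladder, gut · Read-out basis – visual per-well fluorescence inhibition score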

A short description of test [8]: inhibitors of Sendai virus-induced IRF3 signaling, primary screen, TLR/RLR signaling modifier project, cell-based, Sendai virus stimulus, luciferase, 10K MLSCN set (AID 602276;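 active means inhibition at or above 50% at 10 µM; inactive means inhibition below 50%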;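 further: firefly luciferase from ISG56 promoter only with Renilla not read in this screen; 0% = Sendai virus plus DMSO and 100% = medium plus DMSO without virus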). As to conditions: HEK293 RL24 IRF3 luciferase reporter, at 10 µM, stronger effect = higher value.
The nature of test [9]: inhibitors of poly I:C-induced TLR3 signaling, primary screen, cell-based, poly I:C stimulus, luciferase, 10K MLSCN set (AID 602277;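 active means inhibition of the reporter signal at or above 50%; inactive means inhibition below 50%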). As to conditions: HEK293-TLR3 RL24 IRF3 luciferase reporter, at 10 µM, stronger effect = higher value. In general terms: A reporter such as luciferase makes a cellular process visible.

Chain of Voltage-gated potassium channel subunit beta-2 (Rattus norvegicus) (P62483 whole entry, looked up): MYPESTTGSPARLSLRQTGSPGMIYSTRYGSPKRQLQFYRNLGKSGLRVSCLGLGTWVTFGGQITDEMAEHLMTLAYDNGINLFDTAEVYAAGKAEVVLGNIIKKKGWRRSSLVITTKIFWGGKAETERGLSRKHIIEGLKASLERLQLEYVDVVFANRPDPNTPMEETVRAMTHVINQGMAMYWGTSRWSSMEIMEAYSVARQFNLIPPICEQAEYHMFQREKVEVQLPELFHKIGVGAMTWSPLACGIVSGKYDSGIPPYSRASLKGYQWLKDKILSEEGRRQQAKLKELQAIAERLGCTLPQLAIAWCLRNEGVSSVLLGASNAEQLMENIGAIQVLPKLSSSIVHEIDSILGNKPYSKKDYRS
Chain of Alpha-2C adrenergic receptor (Homo sapiens) (P18825 whole entry, looked up): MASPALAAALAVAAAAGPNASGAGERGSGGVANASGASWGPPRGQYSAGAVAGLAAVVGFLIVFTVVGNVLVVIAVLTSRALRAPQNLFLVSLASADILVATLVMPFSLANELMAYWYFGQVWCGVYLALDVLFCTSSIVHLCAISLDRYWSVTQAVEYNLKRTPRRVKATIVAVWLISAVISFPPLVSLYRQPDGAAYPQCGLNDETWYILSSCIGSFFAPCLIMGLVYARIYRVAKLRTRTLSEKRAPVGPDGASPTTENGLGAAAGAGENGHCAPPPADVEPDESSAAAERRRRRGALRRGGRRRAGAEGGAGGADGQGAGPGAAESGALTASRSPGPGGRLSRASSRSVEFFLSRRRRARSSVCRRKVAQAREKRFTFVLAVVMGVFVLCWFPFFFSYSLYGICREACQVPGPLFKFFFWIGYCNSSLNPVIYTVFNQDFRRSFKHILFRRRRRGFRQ

For orientation: inhibition means the drop in the measured response relative to a control, in per cent. As to `C=CCN(CC=C)C(=O)Nc1cc(Cl)ccc1OC`, the cell count in test [1] was 373. In addition, the inhibition in [1] was 0.5% (inactive); in [3], -87.7% (inactive); in test [8] it was 4.56% (inactive); in test [9], -3.97% (inactive). For the same molecule, the inhibition of aggregation in test [2] is -7.2% (inactive). In addition, the nuclei count came out at 103% in test [2] and 111% in [3]. In addition, in [4], the fluorescence slope is -0.402 (inactive). The NADPH fluorescence slope in test [5] is -3.2e-05 (inactive). Further, the slope in [6] was 0.0044 (inactive). For the same molecule, in test [7], the molecule was called inactive.
In the case of `O=C(Nc1cccc(OCC(=O)N2CCOCC2)c1)C1CCCCC1`, in test [1], the cell count turned out to be 428. The inhibition in [1] was 4.9% (inactive); in test [3], -22.9% (inactive); in test [8], 11.4% (inactive); in test [9], 12.7% (inactive). For the same molecule, the inhibition of aggregation in test [2] was 5.7% (inactive). The nuclei count in test [2] was found to be 95.1%; in [3], 94.2%. The fluorescence slope in test [4] is -0.471 (inactive). Besides, the NADPH fluorescence slope in test [5] is -5.6e-05 (inactive). The slope in [6] is 0.0056 (inactive). Besides, in test [7], the molecule was classed as inactive.
Regarding `COc1ccccc1CNC(=O)C(C)NS(=O)(=O)c1ccccc1` (stereo not drawn), the cell count in test [1] is 295. The inhibition in [1] was -11.3% (inactive); in test [3], -11.2% (inactive); in [8], -0.773% (inactive); in test [9] it was 1.85% (inactive). Besides, the inhibition of aggregation in [2] is -13.2% (inactive). For the same molecule, the values for the nuclei count in test [2] and in test [3] were 107% and 78%, respectively. In [4], the fluorescence slope was -0.406 (inactive). In test [5], the NADPH fluorescence slope is 2.3e-06 (inactive). In addition, the slope in [6] was 0.00647 (inactive). For the same molecule, the call in test [7] was inactive.
Turning to `O=C(COC(=O)c1ccccc1C(=O)c1ccccc1)c1ccco1`, the cell count in test [1] was determined as 327. In addition, the inhibition in test [1] is 7.4% (inactive); in test [3], 4% (inactive); in test [8], -5.98% (inactive); in test [9], 2.21% (inactive). Moreover, the inhibition of aggregation in [2] was -2.3% (inactive). Moreover, the nuclei count is 89.2% in [2] and 113% in [3]. In addition, the fluorescence slope in [4] is -0.501 (inactive). The NADPH fluorescence slope in test [5] was 2.4e-06 (inactive). Moreover, the slope in test [6] is 0.00441 (inactive). Besides, in test [7], the molecule was called inactive.
Turning to `CCCc1ccccc1OCCNC(C)=O`, the cell count in test [1] was found to be 585. Further, the inhibition was 9.6% (inactive) in [1], -76.7% (inactive) in test [3], -4.34% (inactive) in test [8] and 3.6% (inactive) in test [9]. Besides, the inhibition of aggregation in test [2] was 18.6% (inactive). Further, the nuclei count was 116% in [2] and 105% in test [3]. Further, in test [4], the fluorescence slope was -0.366 (inactive). Moreover, the NADPH fluorescence slope in test [5] was -3.9e-06 (inactive). Besides, the slope in test [6] was 0.00527 (inactive). For the same molecule, the call in test [7] was inactive.
In the case of `Cn1c(C(=O)OC(C(=O)NC2CCCC2)c2cccnc2)cc2sccc21` (stereo not drawn), the cell count in test [1] amounted to 495. The inhibition in [1] is 4% (inactive); in test [3] it was -76.7% (inactive); in [8], 18.1% (inactive); in [9], 15.4% (inactive). The inhibition of aggregation in test [2] is 9.5% (inactive). Moreover, the values for the nuclei count in [2] and in test [3] were 100% and 102%, respectively. Also, in [4], the fluorescence slope was -0.437 (inactive). Further, the NADPH fluorescence slope in [5] was -5.4e-05 (inactive). For the same molecule, the slope in test [6] was 0.00446 (inactive). For the same molecule, in test [7], the outcome is “active; weak signal in gallbladder and intestine”.
Consider `O=C1OCCC1Sc1ncnc2sccc12` (stereo not drawn), for which, in test [1], the cell count was determined as 498. Further, the inhibition is -6.8% (inactive) in test [1], -1.7% (inactive) in test [3], 9.26% (inactive) in test [8] and 12.3% (inactive) in test [9]. Moreover, the inhibition of aggregation in test [2] was -0.5% (inactive). For the same molecule, the figures for the nuclei count in test [2] and in test [3] were 125% and 110%, respectively. Besides, the fluorescence slope in [4] is -0.376 (inactive). In [5], the NADPH fluorescence slope was -7.9e-05 (inactive). For the same molecule, in test [6], the slope is 0.00502 (inactive). In [7], the molecule was classed as inactive.
Regarding `CSCCC(NC(=O)CCN1C(=O)c2ccccc2C1=O)C(=O)O` (stereo not drawn), the cell count in test [1] worked out at 366. Further, the inhibition is 1.8% (inactive) in test [1], -76.8% (inactive) in [3], 15.7% (inactive) in [8] and 19.3% (inactive) in test [9]. The inhibition of aggregation in test [2] is -10.9% (inactive). In addition, the nuclei count in test [2] amounted to 99.7%; in test [3] it was 110%. The fluorescence slope in test [4] is -0.411 (inactive). The NADPH fluorescence slope in test [5] was 2e-07 (inactive). Moreover, in test [6], the slope is 0.00495 (inactive). Moreover, the molecule was classed as inactive in test [7].
With `CN(C)C(=O)CSc1nnc2sc3ccccc3n12`, the cell count in test [1] worked out at 388. For the same molecule, the inhibition in test [1] was -9.2% (inactive); in test [3] it was -32.3% (inactive); in test [8], 15.9% (inactive); in test [9], 23.7% (inactive). For the same molecule, in test [2], the inhibition of aggregation is -15.4% (inactive). Also, the nuclei count amounted to 105% in test [2] and 102% in test [3]. Further, the fluorescence slope in test [4] is -0.438 (inactive). For the same molecule, in [5], the NADPH fluorescence slope is -2.4e-05 (inactive). For the same molecule, in test [6], the slope is 0.00511 (inactive). The molecule was classed as inactive in test [7].
With `CSc1nnc(-c2ccccc2)n1C`, the cell count in [1] was found to be 645. In addition, the inhibition was -13.1% (inactive) in test [1], -16.6% (inactive) in test [3], 16.8% (inactive) in test [8] and 17.4% (inactive) in [9]. Also, the inhibition of aggregation in test [2] was -35.1% (inactive). For the same molecule, the nuclei count was determined as 111% in test [2] and 108% in test [3]. Besides, in test [4], the fluorescence slope was -0.398 (inactive). Besides, the NADPH fluorescence slope in test [5] was -6.9e-06 (inactive). For the same molecule, in test [6], the slope was 0.00519 (inactive). For the same molecule, the outcome in test [7] was inactive.
Consider `COCCNC(=O)C(c1ccc(C)o1)N(Cc1cccs1)C(=O)c1snc(C(N)=O)c1N` (stereo not drawn), for which the cell count in test [1] stood at 387. In addition, the inhibition in [1] was 3.5% (inactive); in test [3] it was -93.7% (inactive); in test [8] it was -13.8% (inactive); in test [9] it was -11.9% (inactive). The inhibition of aggregation in test [2] was 6.6% (inactive). Besides, the nuclei count was 96.3% in [2] and 117% in test [3]. The fluorescence slope in test [4] is -0.379 (inactive). The NADPH fluorescence slope in test [5] is -4.3e-05 (inactive). Moreover, the slope in test [6] is 0.00484 (inactive). For the same molecule, the outcome in [7] was inactive.
`COc1ccc(C)cc1-n1nnnc1SC/C(O)=C(\C#N)c1nc2ccccc2[nH]1`: in test [1], the cell count stood at 614. The inhibition was 5.1% (inactive) in test [1], -42.5% (inactive) in test [3], 15.6% (inactive) in [8] and 27% (inactive) in [9]. Also, the inhibition of aggregation in [2] was -491% (inactive). In addition, the nuclei count amounted to 42.2% in [2] and 104% in test [3]. The fluorescence slope in test [4] is -0.431 (inactive). The NADPH fluorescence slope in [5] is -3.4e-05 (inactive). In test [6], the slope is 0.00627 (inactive). In test [7], the outcome is “active; weak signal in gallbladder only”.
Turning to `CCC(=O)Nc1ccc(NC(=O)c2ccccn2)cn1`, the cell count in test [1] stood at 778. Also, the inhibition was -11% (inactive) in test [1], -9.1% (inactive) in test [3], -3% (inactive) in [8] and 99.2% (active) in test [9]. Further, in test [2], the inhibition of aggregation was -6.5% (inactive). Besides, the nuclei count stood at 102% in test [2] and 104% in test [3]. In addition, the fluorescence slope in test [4] is -0.402 (inactive). Moreover, in [5], the NADPH fluorescence slope is -5.9e-05 (inactive). For the same molecule, the slope in [6] is 0.00517 (inactive). Moreover, in [7], the molecule was classed as inactive.
As to `c1n[nH]c(SCCCCSc2ncn[nH]2)n1`, the cell count in test [1] is 512. Besides, the inhibition in test [1] is -30.6% (inactive); in test [3], 24% (inactive); in test [8] it was 15.9% (inactive); in test [9] it was 13% (inactive). Further, the inhibition of aggregation in [2] is -15.1% (inactive). Besides, the nuclei count came out at 108% in test [2] and 113% in test [3]. Also, in [4], the fluorescence slope was -0.452 (inactive). In test [5], the NADPH fluorescence slope was -7e-05 (inactive). The slope in [6] was 0.00417 (inactive). Further, the result in test [7] was inactive.
